One test has as its target DNA ligase (Staphylococcus aureus, UniProt Q9AIU7). Put plainly: Inhibition of Staphylococcus aureus NAD-dependent DNA ligase.
For test [1], the system named is Escherichia coli. Put plainly: Antibacterial activity against tolC/rfaC-deficient Escherichia coli. The class given is functional.
In test [2] the test system is Escherichia coli. Put plainly: Antibacterial activity against tolC/rfaC-deficient Escherichia coli harboring ligA251 mutant and pECLigA. The class given is functional. In a few lines:
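MIC read-out. The strain is the isogenic ligA251 E. coli strain, over-producing wild-type LigA from plasmid pECLigA, which gives high ligation activity.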

Test [3] is described as follows: Inhibition of Escherichia coli NAD-dependent DNA ligase.
The test system of test [4] is Escherichia coli. As to the kind of experiment: Antibacterial activity against tolC/rfaC-deficient Escherichia coli harboring ligA251 mutant. In kind it is functional. The gist of the method: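 MIC read-out. The E. coli strain carries only the ligA251 allele (L15F exchange), which gives more than 20-fold reduced ligation activity and sensitizes it to LigA inhibitors.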

The nature of test [5]: Inhibition of Streptococcus pneumoniae NAD-dependent DNA ligase assessed as equilibrium dissociation constant.

Converted amounts (≈) assume the structure as drawn.

1 compound from ChEMBL document CHEMBL2163244, “Structure-guided design, synthesis and biological evaluation of novel DNA ligase inhibitors with in vitro and in vivo anti-staphylococcal activity” (Bioorg Med Chem Lett, 2012) can be followed below.

By IC50 is commonly meant the concentration that inhibits the measured activity by half. A higher IC50 goes with a need for much substance. As usually defined, the MIC is the smallest concentration in the dilution series that meets the test's criterion for growth inhibition. A low value points to greater potency. In general, Kd refers to the free concentration of one partner at which half of the binding sites on the other are occupied at equilibrium, for simple one-to-one binding. Regarding `Nc1cc(-c2nc3ccccc3[nH]2)n[nH]c1=O`, the IC50 against DNA ligase is 2.5 µM; in test [3], over 25 µM. Moreover, the MIC is over 16 µg/mL in the test with Escherichia coli [1], 16 µg/mL (≈ 70.4 µM) in the test with Escherichia coli [2] and 8 µg/mL (≈ 35.2 µM) with Escherichia coli [4]. Moreover, the Kd in test [5] amounted to 20 µM.
